Data taken from ChEMBL document CHEMBL4043300, “2 H-1,2,3-Triazole-Based Dipeptidyl Nitriles: Potent, Selective, and Trypanocidal Rhodesain Inhibitors by Structure-Based Design” (J Med Chem, 2018).
In brackets after ≈: the same amount, converted by molar mass.

Columns and labels:
[1] = Solubility of the compound at pH 6.5 by LYSA; format: physicochemical; conditions: buffer
Summary of the method: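 Lyophilization solubility assay at pH 6.5.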

Rhodesain = Rhodesain (Trypanosoma brucei rhodesiense, UniProt Q95PM0); experiment: Inhibition of Trypanosoma brucei rhodesiense rhodesain using Cbz-Phe-Arg-AMC as substrate by fluorimetric method
Sequence of Rhodesain (Q95PM0 whole entry): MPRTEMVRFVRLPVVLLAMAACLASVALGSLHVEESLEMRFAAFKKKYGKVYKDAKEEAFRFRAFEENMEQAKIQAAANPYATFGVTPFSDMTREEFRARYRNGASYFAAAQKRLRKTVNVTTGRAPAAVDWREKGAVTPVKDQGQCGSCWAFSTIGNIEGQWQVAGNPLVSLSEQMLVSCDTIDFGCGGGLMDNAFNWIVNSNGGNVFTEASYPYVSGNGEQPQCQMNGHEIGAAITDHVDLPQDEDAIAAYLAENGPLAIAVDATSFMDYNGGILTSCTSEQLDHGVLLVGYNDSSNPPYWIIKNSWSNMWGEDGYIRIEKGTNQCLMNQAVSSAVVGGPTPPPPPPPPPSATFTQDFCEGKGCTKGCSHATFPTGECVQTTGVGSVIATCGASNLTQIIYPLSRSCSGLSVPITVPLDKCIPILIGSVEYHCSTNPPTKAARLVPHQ
Summary of the method: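 Fluorescence-based assay run at 25 °C in 50 mM sodium acetate pH 5.5 with 5 mM EDTA, 200 mM NaCl and 0.005% Brij35. IC50 values were converted to Ki with the Cheng-Prusoff equation. Values are the average of two measurements, each done in duplicate.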

Procathepsin L = Procathepsin L (Homo sapiens, UniProt P07711); experiment: Inhibition of human CatL using Cbz-Phe-Arg-AMC as substrate measured over 30 mins by fluorimetric method
Sequence of Procathepsin L (P07711 whole entry): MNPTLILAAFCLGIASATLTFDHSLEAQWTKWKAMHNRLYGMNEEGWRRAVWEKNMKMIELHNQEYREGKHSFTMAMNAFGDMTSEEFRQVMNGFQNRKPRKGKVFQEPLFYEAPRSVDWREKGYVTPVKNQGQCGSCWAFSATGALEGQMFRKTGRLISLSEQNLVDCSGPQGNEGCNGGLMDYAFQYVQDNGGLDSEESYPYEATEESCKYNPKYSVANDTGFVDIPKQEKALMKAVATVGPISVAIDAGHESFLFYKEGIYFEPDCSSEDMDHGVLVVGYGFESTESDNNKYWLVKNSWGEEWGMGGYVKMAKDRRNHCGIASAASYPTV
Summary of the method: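 Human cathepsin L in a fluorimetric assay in 50 mM Tris pH 6.5, 5 mM EDTA, 200 mM NaCl, 0.005% Brij35 at 25 °C. Ki was calculated from IC50 by Cheng-Prusoff. Value is the average of two measurements, each in duplicate.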

[2] = Selectivity index, ratio of Ki for human CatL to Ki for Trypanosoma brucei rhodesiense rhodesain
Summary of the method: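 Ki(hCatL)/Ki(RD). Fluorimetric assays at 25 °C: RD in 50 mM sodium acetate pH 5.5; hCatL in 50 mM Tris pH 6.5; both buffers with 5 mM EDTA, 200 mM NaCl, 0.005% Brij35. Ki derived from IC50 by Cheng-Prusoff. Each value is the mean of two measurements, each done in duplicate.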

[3] = tested on: Trypanosoma brucei rhodesiense; experiment: Antitrypanosomal activity against bloodstream form of Trypanosoma brucei rhodesiense STIB 900 assessed as parasite growth inhibition after 72 hrs by Alamar blue assay; format: functional; conditions: STIB 900, 72 h
Summary of the method: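 Standard 72 h growth-inhibition assay with STIB 900 bloodstream trypomastigotes and Alamar Blue read-out. Value is the mean of at least 2 measurements.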

L6 = experiment: Cytotoxicity against rat L6 cells after 72 hrs by Alamar blue assay; format: cell-based; conditions: L6, 72 h
Summary of the method: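 Rat skeletal myoblast L6 cells in an Alamar Blue growth-inhibition assay. Value is the mean of at least 2 measurements.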

[4] = tested on: Trypanosoma brucei rhodesiense; experiment: Antitrypanosomal activity against bloodstream form of Trypanosoma brucei rhodesiense STIB 900 assessed as parasite growth inhibition after 2 hrs by Alamar blue assay; format: functional; conditions: STIB 900, 2 h
Summary of the method: (§1)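 Bloodstream STIB 900 trypomastigotes, 1x10⁴ per well, exposed to eleven 3-fold serial dilutions at 37 °C/5% CO₂ for the stated pulse time. Parasites were then pelleted and washed four times, and an aliquot was regrown 72 h drug-free in triplicate plates. Resazurin was added for 2–4 h, fluorescence read at ex 536/em 588 nm, and IC50 taken by linear regression of sigmoidal curves. Melarsoprol served as control.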

[5] = tested on: Trypanosoma brucei rhodesiense; experiment: Antitrypanosomal activity against bloodstream form of Trypanosoma brucei rhodesiense STIB 900 assessed as parasite growth inhibition after 6 hrs by Alamar blue assay; format: functional; conditions: STIB 900, 6 h; summary of the method: as §1
[6] = tested on: Trypanosoma brucei rhodesiense; experiment: Antitrypanosomal activity against bloodstream form of Trypanosoma brucei rhodesiense STIB 900 assessed as parasite growth inhibition after 16 hrs by Alamar blue assay; format: functional; conditions: STIB 900, 16 h; summary of the method: as §1
[7] = tested on: Trypanosoma brucei rhodesiense; experiment: Antitrypanosomal activity against bloodstream form of Trypanosoma brucei rhodesiense STIB 900 assessed as parasite growth inhibition after 24 hrs by Alamar blue assay; format: functional; conditions: STIB 900, 24 h; summary of the method: as §1
[8] = tested on: Trypanosoma brucei rhodesiense; experiment: Antitrypanosomal activity against bloodstream form of Trypanosoma brucei rhodesiense STIB 900 assessed as parasite growth inhibition after 48 hrs by Alamar blue assay; format: functional; conditions: STIB 900, 48 h; summary of the method: as §1
[9] = Intrinsic clearance in human liver microsomes at 2 uM after 30 mins in presence of NADPH by LC-MS/MS method; format: ADME, microsome; conditions: read-out: CLH
[10] = Intrinsic clearance in mouse liver microsomes at 2 uM after 30 mins in presence of NADPH by LC-MS/MS method; format: ADME, microsome; conditions: read-out: CLH
Cytochrome P450 3A4 = Cytochrome P450 3A4 (Homo sapiens, UniProt P08684); experiment: Inhibition of CYP3A4 in human liver microsomes using DBF as substrate by fluorescence assay; format: ADME
Sequence of Cytochrome P450 3A4 (P08684 whole entry): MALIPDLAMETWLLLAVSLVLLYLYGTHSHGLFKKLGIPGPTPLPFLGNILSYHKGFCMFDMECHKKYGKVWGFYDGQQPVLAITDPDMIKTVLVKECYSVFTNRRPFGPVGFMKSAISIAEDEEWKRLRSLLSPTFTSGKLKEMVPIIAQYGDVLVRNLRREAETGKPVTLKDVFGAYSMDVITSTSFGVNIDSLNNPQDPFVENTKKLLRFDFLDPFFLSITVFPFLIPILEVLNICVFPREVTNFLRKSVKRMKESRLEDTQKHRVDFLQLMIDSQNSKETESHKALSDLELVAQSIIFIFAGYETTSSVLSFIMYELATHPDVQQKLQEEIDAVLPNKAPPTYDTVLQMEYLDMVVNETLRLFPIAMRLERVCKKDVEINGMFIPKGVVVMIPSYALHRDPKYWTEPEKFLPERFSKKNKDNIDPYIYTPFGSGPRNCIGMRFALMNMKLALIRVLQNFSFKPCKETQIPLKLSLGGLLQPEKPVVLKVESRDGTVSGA
Summary of the method: (§2)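 Human liver microsomes with CYP-selective substrate metabolism reactions for 2C9, 2D6 and 3A4.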

Cytochrome P450 2D6 = Cytochrome P450 2D6 (Homo sapiens, UniProt P10635); experiment: Inhibition of CYP2D6 in human liver microsomes using AMMC as substrate by fluorescence assay; format: ADME; summary of the method: as §2
Sequence of Cytochrome P450 2D6 (P10635 whole entry): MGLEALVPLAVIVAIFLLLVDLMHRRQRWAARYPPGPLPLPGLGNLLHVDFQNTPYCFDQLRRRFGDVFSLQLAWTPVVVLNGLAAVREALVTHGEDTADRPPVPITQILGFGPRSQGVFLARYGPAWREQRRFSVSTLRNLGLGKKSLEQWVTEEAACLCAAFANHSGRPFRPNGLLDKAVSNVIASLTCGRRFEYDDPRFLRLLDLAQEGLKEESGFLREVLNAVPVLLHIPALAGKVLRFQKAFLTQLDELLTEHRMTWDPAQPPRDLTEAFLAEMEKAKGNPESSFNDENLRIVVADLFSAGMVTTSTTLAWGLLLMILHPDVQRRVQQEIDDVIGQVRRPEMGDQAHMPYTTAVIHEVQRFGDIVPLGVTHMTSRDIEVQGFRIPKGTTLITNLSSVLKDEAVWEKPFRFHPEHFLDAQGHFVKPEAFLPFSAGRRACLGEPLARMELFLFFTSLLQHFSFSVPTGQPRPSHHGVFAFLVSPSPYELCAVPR

Cytochrome P450 2C9 = Cytochrome P450 2C9 (Homo sapiens, UniProt P11712); experiment: Inhibition of CYP2C9 in human liver microsomes using MFC as substrate by fluorescence assay; format: ADME; summary of the method: as §2
Sequence of Cytochrome P450 2C9 (P11712 whole entry): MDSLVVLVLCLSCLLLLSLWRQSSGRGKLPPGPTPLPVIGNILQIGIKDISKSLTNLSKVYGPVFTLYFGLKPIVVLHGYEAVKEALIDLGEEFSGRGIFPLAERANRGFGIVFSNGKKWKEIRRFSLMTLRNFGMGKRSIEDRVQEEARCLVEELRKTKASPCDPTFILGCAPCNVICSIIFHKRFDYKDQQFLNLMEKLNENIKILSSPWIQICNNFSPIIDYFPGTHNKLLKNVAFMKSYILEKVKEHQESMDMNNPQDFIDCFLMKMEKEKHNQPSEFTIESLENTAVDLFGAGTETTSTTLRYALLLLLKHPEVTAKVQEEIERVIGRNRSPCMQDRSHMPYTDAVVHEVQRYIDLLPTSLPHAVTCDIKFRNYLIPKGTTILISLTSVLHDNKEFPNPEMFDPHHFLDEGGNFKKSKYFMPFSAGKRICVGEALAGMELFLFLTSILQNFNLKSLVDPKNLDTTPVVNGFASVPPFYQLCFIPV

MDR1 (P-gp) = experiment: Efflux ratio of permeability across pig LLC-PK1 cells expressing human MDR1 at 1 uM after 3.5 hrs by LC-MS/MS analysis; format: ADME, cell-based, Sus scrofa
Summary of the method: (§3)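 LLC-PK1 monolayers stably transfected with human MDR1 or mouse Mdr1a, grown in Medium 199/10% FCS with colchicine on permeable inserts and used day 4 after seeding. 1 μM compound added apical or basolateral; transport run in both directions in triplicate, 37 °C, 5% CO₂. Donor and receiver sampled at 3.5 h, quantified by LC–MS/MS. Lucifer yellow checked monolayer tightness.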

Mdr1a (P-gp) = experiment: Efflux ratio of permeability across pig LLC-PK1 cells expressing mouse Mdr1a at 1 uM after 3.5 hrs by LC-MS/MS analysis; format: ADME, cell-based, Sus scrofa; summary of the method: as §3
[11] = Selectivity index, ratio of IC50 for rat L6 cells to IC50 for bloodstream form of Trypanosoma brucei rhodesiense STIB 900; format: toxicity; conditions: read-out: Ratio IC50
Summary of the method: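 Ratio of L-6 rat skeletal myoblast IC50 to T. b. rhodesiense STIB 900 bloodstream trypomastigote IC50, both from Alamar Blue growth-inhibition assays. Each IC50 is the mean of at least 2 measurements.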

[12] = Permeability of the compound after 15 hrs by PAMPA; format: physicochemical; conditions: read-out: permeability
[13] = Half life in C57BL/6J mouse at 0.8 mg/kg, iv as bolus dose by LC-MS/MS analysis; format: ADME, organism-based; conditions: in vivo
Summary of the method: (§4)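 Mice received intravenous compound in N-methylpyrrolidinone / 40% aqueous hydroxypropyl-γ-cyclodextrin (30/70). Blood was drawn into K₂EDTA at 5 min, 15 min, 30 min, 1, 2, 4 and 8 h, and plasma was separated at 3000 × g for 5 min at 4 °C and stored at -20 °C. Plasma levels were measured by LC–MS/MS, and parameters derived by non-compartmental analysis.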

[14] = Clearance in C57BL/6J mouse at 0.8 mg/kg, iv as bolus dose by LC-MS/MS analysis; format: ADME, organism-based; conditions: in vivo; summary of the method: as §4
[15] = Volume of distribution at steady state in C57BL/6J mouse at 0.8 mg/kg, iv as bolus dose by LC-MS/MS analysis; format: ADME, organism-based; conditions: in vivo, read-out: Vdss; summary of the method: as §4
[16] = Unbound fraction in human plasma; format: ADME, cell-free
[17] = tested on: Trypanosoma brucei rhodesiense; experiment: Antitrypanosomal activity against bloodstream form of Trypanosoma brucei rhodesiense STIB 900 infected in NMRI mouse assessed as reduction of parasitemia at 50 mg/kg, po administered for 3 consecutive days starting 1 day post infection measured at 24 hrs post last dose relative to control; format: functional; set-up: scale not given: the % may be the effect or the level left
Summary of the method: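 Female mice infected with STIB900 were dosed orally at 50 mg/kg/day on three consecutive days, starting 1 day post-infection. Compound was in 100% DMSO diluted 10-fold in distilled water, given at 0.1 mL/10 g. Tail-blood parasitaemia was measured 24 h after the last dose versus 4 untreated infected controls. Values are means of 2 mice.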

[18] = Half life in C57BL/6J mouse at 1.3 mg/kg, iv as bolus dose by LC-MS/MS analysis; format: ADME, organism-based; conditions: in vivo; summary of the method: as §4
[19] = Clearance in C57BL/6J mouse at 1.3 mg/kg, iv as bolus dose by LC-MS/MS analysis; format: ADME, organism-based; conditions: in vivo; summary of the method: as §4
[20] = Volume of distribution at steady state in C57BL/6J mouse at 1.3 mg/kg, iv as bolus dose by LC-MS/MS analysis; format: ADME, organism-based; conditions: in vivo, read-out: Vdss; summary of the method: as §4
[21] = Octanol-water intrinsic distribution co-efficient, log D of the compound at 100 uM at pH 7.4 after 16 to 22 hrs by CAMDIS assay; format: physicochemical
Summary of the method: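 Octanol/aqueous buffer (pH 7.4) intrinsic distribution coefficient measured in the CAMDIS carrier-mediated distribution system.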

N#CC1(NC(=O)[C@H](Cc2ccc(OC(F)(F)F)c(Cl)c2)NC(=O)c2cnn(-c3ccc(F)cc3)n2)CC1
solubility [1]: < 0.3 µg/mL | Ki (Rhodesain): 7.4 nM | Ki (Procathepsin L): 266 nM | Ratio Ki [2]: 36 | IC50 [3]: 9 nM | IC50 (L6): 18800 nM | IC50 [4]: > 1000 nM | IC50 [5]: > 1000 nM | IC50 [6]: > 1000 nM | IC50 [7]: 450 nM | IC50 [8]: 64 nM | microsomal CLint at 2 µM [9]: < 10 µL/min/mg | microsomal CLint at 2 µM [10]: < 10 µL/min/mg | IC50 (Cytochrome P450 3A4): > 50000 nM | IC50 (Cytochrome P450 2D6): 3000 nM | IC50 (Cytochrome P450 2C9): 9000 nM | efflux ratio at 3.5 h, 1 µM (MDR1 (P-gp)): 6 | efflux ratio at 3.5 h, 1 µM (Mdr1a (P-gp)): 20 | selectivity ratio [11]: 2090

N#CC1(NC(=O)[C@H](Cc2ccc(OC(F)(F)F)c(Cl)c2)NC(=O)c2cnn(-c3ccc(F)nc3)n2)CC1
solubility [1]: 0.5 µg/mL (≈ 0.93 µM) | Ki (Rhodesain): 14 nM | Ki (Procathepsin L): 143 nM | Ratio Ki [2]: 10 | IC50 [3]: 6 nM | IC50 (L6): 6990 nM | microsomal CLint at 2 µM [9]: < 10 µL/min/mg | microsomal CLint at 2 µM [10]: < 10 µL/min/mg | Papp at 15 h [12]: 0.291 ×10⁻⁶ cm/s | IC50 (Cytochrome P450 3A4): 47000 nM | IC50 (Cytochrome P450 2D6): 1000 nM | IC50 (Cytochrome P450 2C9): 11000 nM | half-life [13]: 1.42 h | clearance [14]: 10.2 mL/min/kg | Vd [15]: 1.2 L/kg | fraction unbound [16]: 0.0148 | Activity [17]: 40.8% | selectivity ratio [11]: 1170

N#CC1(NC(=O)[C@H](Cc2ccc(Cl)c(Cl)c2)NC(=O)c2cnn(-c3ccc(F)cc3)n2)CC1
solubility [1]: < 0.3 µg/mL | Ki (Rhodesain): 2 nM | Ki (Procathepsin L): 131 nM | Ratio Ki [2]: 66 | IC50 [3]: 7 nM | IC50 (L6): 9670 nM | microsomal CLint at 2 µM [9]: < 10 µL/min/mg | microsomal CLint at 2 µM [10]: < 10 µL/min/mg | Papp at 15 h [12]: 1.07 ×10⁻⁶ cm/s | IC50 (Cytochrome P450 3A4): > 50000 nM | IC50 (Cytochrome P450 2D6): 5000 nM | IC50 (Cytochrome P450 2C9): 4000 nM | half-life [18]: > 6.4 h | clearance [19]: < 4.6 mL/min/kg | Vd [20]: < 2.5 L/kg | Activity [17]: 47.2% | selectivity ratio [11]: 1390

CC(C)(C)n1ncc(C(=O)N[C@@H](Cc2ccc(OC(F)(F)F)c(Cl)c2)C(=O)NC2(C#N)CC2)n1
logD at 100 µM [21]: 4.87 | solubility [1]: 0.9 µg/mL (≈ 1.8 µM) | Ki (Rhodesain): 31 nM | Ki (Procathepsin L): 8 nM | Ratio Ki [2]: 0.3 | IC50 [3]: 4 nM | IC50 (L6): 7630 nM | microsomal CLint at 2 µM [9]: < 10 µL/min/mg | microsomal CLint at 2 µM [10]: 17 µL/min/mg | Papp at 15 h [12]: 2.86 ×10⁻⁶ cm/s | IC50 (Cytochrome P450 3A4): > 50000 nM | IC50 (Cytochrome P450 2D6): 500 nM | IC50 (Cytochrome P450 2C9): 5000 nM | half-life [18]: 1.3 h | clearance [19]: 17 mL/min/kg | Vd [20]: 1.7 L/kg | selectivity ratio [11]: 1900
